Assay results: ChEMBL document CHEMBL1158698, “Chinikomycins A and B: isolation, structure elucidation, and biological activity of novel antibiotics from a marine Streptomyces sp. isolate M045” (J Nat Prod, 2005)
Converted amounts (≈) assume the structure as drawn. The source made the active and inactive calls. No cut-off for these calls is given here.

How the values were obtained:
[1] = Antitumor activity against human LXFA 629L cells; type: functional, cell-based
[2] = Antitumor activity against human LXFL 529L cells; type: functional, cell-based
[3] = Antitumor activity against human MAXF 401NL cells; type: functional, cell-based
[4] = Antitumor activity against human MEXF 462NL cells; type: functional, cell-based
[5] = Antitumor activity against human RXF 944L cells; type: functional, cell-based
[6] = Antitumor activity against human UXF 1138L cells; type: functional, cell-based
[7] = tested on: Bacillus subtilis; test: Antimicrobial activity against Bacillus subtilis at 40 ug/plate; type: functional, organism-based
Outline: (§1)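 Agar plate diffusion test. The stated amount of compound is applied per test plate seeded with the named bacterium, alga or fungus. The read-out is the diameter of the growth-inhibition zone, in mm.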

[8] = tested on: Streptomyces viridochromogenes; test: Antimicrobial activity against Streptomyces viridochromogenes Tu 57 at 40 ug/plate; type: functional, organism-based; outline: as §1
[9] = tested on: Staphylococcus aureus; test: Antimicrobial activity against Staphylococcus aureus at 40 ug/plate; type: functional, organism-based; outline: as §1
[10] = tested on: Escherichia coli; test: Antimicrobial activity against Escherichia coli at 40 ug/plate; type: functional, organism-based; outline: as §1
[11] = tested on: Chlorella vulgaris; test: Antimicrobial activity against Chlorella vulgaris at 40 ug/plate; type: functional, organism-based; outline: as §1
[12] = tested on: Chlorella sorokiniana; test: Antimicrobial activity against Chlorella sorokiniana at 40 ug/plate; type: functional, organism-based; outline: as §1
[13] = tested on: Desmodesmus subspicatus; test: Antimicrobial activity against Scenedesmus subspicatus at 40 ug/plate; type: functional, organism-based; outline: as §1
[14] = tested on: Rhizomucor miehei; test: Antimicrobial activity against Mucor miehei at 40 ug/plate; type: functional, organism-based; outline: as §1
[15] = tested on: Candida albicans; test: Antimicrobial activity against Candida albicans at 40 ug/plate; type: functional, organism-based; outline: as §1
[16] = tested on: Encephalomyocarditis virus; test: Antiviral activity against EMC virus infected in human A549 cells assessed as protection against virus-induced cytopathic effect at 100 ug/ml; type: functional, organism-based
[17] = tested on: Bacillus subtilis; test: Antimicrobial activity against Bacillus subtilis at 10 ug/plate; type: functional; outline: as §1
[18] = tested on: Streptomyces viridochromogenes; test: Antimicrobial activity against Streptomyces viridochromogenes Tu 57 at 10 ug/plate; type: functional; outline: as §1
[19] = tested on: Staphylococcus aureus; test: Antimicrobial activity against Staphylococcus aureus at 10 ug/plate; type: functional; outline: as §1
[20] = tested on: Escherichia coli; test: Antimicrobial activity against Escherichia coli at 10 ug/plate; type: functional; outline: as §1
[21] = tested on: Chlorella vulgaris; test: Antimicrobial activity against Chlorella vulgaris at 10 ug/plate; type: functional; outline: as §1
[22] = tested on: Chlorella sorokiniana; test: Antimicrobial activity against Chlorella sorokiniana at 10 ug/plate; type: functional; outline: as §1
[23] = tested on: Desmodesmus subspicatus; test: Antimicrobial activity against Scenedesmus subspicatus at 10 ug/plate; type: functional; outline: as §1
[24] = tested on: Rhizomucor miehei; test: Antimicrobial activity against Mucor miehei at 10 ug/plate; type: functional; outline: as §1
[25] = tested on: Candida albicans; test: Antimicrobial activity against Candida albicans at 10 ug/plate; type: functional; outline: as §1

Q: Which IC50 [1] does the source give for `CCCC[C@@H](C)/C=C(C)/C=C(\C)C(=O)Nc1cc(O)c(/C=C/C=C/C=C/C(=O)NC2=C(O)CCC2=O)c(Cl)c1O` [CHINIKOMYCIN A] here?
A: The IC50 was > 6 µg/mL.

Q: What about the IC50 [2] of the same compound?
A: The IC50 was > 6 µg/mL.

Q: And the IC50 [3]?
A: Its IC50 is 2.41 µg/mL (≈ 4.23 µM).

Q: And the IC50 [4]?
A: The IC50 was 4.15 µg/mL (≈ 7.29 µM).

Q: What about the IC50 [5] of the same compound?
A: Its IC50 is 4.02 µg/mL (≈ 7.06 µM).

Q: What about the IC50 [6] of the same compound?
A: Its IC50 is > 6 µg/mL.

Q: And the Activity [7]?
A: The Activity was “inactive”.

Q: And the Activity [8]?
A: The Activity was “inactive”.

Q: What about the Activity [9] of the same compound?
A: The Activity was “inactive”.

Q: And the Activity [10]?
A: The Activity was “inactive”.

Q: What about the Activity [11] of the same compound?
A: The Activity was “inactive”.

Q: And the Activity [12]?
A: The Activity was “inactive”.

Q: What about the Activity [13] of the same compound?
A: Its Activity is “inactive”.

Q: And the Activity [14]?
A: Its Activity is “inactive”.

Q: What about the Activity [15] of the same compound?
A: The Activity was “inactive”.

Q: What about the Activity [16] of the same compound?
A: Its Activity is “inactive”.

Q: With `CCCC[C@@H](C)/C=C(C)/C=C(\C)C(=O)NC1=CC(=O)C(/C=C/C=C/C=C/C(=O)NC2=C(O)CCC2=O)=C(Cl)C1=O` [CHINIKOMYCIN B] as the compound, how does the IC50 [1] read?
A: The IC50 was > 6 µg/mL.

Q: What about the IC50 [2] of the same compound?
A: The IC50 was > 6 µg/mL.

Q: What about the IC50 [3] of the same compound?
A: The IC50 was 3.04 µg/mL (≈ 5.36 µM).

Q: What about the IC50 [4] of the same compound?
A: The IC50 was > 6 µg/mL.

Q: What about the IC50 [5] of the same compound?
A: Its IC50 is > 6 µg/mL.

Q: And the IC50 [6]?
A: Its IC50 is > 6 µg/mL.

Q: And the Activity [7]?
A: The Activity was “inactive”.

Q: And the Activity [8]?
A: Its Activity is “inactive”.

Q: And the Activity [9]?
A: Its Activity is “inactive”.

Q: And the Activity [10]?
A: Its Activity is “inactive”.

Q: And the Activity [11]?
A: The Activity was “inactive”.

Q: And the Activity [12]?
A: The Activity was “inactive”.

Q: What about the Activity [13] of the same compound?
A: The Activity was “inactive”.

Q: What about the Activity [14] of the same compound?
A: The Activity was “inactive”.

Q: What about the Activity [15] of the same compound?
A: Its Activity is “inactive”.

Q: And the Activity [16]?
A: The Activity was “inactive”.

Q: What does the source list for `CCCC[C@@H](C)/C=C(C)/C=C(\C)C(=O)NC1=C[C@@](O)(/C=C/C=C/C=C/C(=O)NC2=C(O)CCC2=O)[C@@H]2O[C@@H]2C1=O` [MANUMYCIN A]?
A: inhibition zone (IZ) [17]: 16 mm; inhibition zone (IZ) [18]: 16 mm; inhibition zone (IZ) [19]: 16 mm; inhibition zone (IZ) [20]: 16 mm; inhibition zone (IZ) [21]: 16 mm; inhibition zone (IZ) [22]: 16 mm; inhibition zone (IZ) [23]: 16 mm; inhibition zone (IZ) [24]: 16 mm; inhibition zone (IZ) [25]: 16 mm
